In the EternaBench riboswitch data:

Tested on: MS2 coat protein
Assay: apparent Kd, MS2 coat protein; higher = weaker binding; RNA-MaP array; FMN 200 µM where present
Summary of the method: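 Designs were transcribed by stalled E. coli RNA polymerase on Illumina sequencing-chip clusters. They were titrated with SNAP-549-labelled MS2 coat protein from 0.7 or 1.5 nM, doubling to 3 µM, without and then with constant ligand. Buffer: 100 mM Tris-HCl pH 7.5, 80 mM KCl, 4 mM MgCl2, BSA, DTT, yeast tRNA, Tween-20. Green signal was normalised to red-channel RNA signal and control-cluster median Fmax. Apparent Kd is the median of filtered per-cluster binding-curve fits.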

[1] = designed as: OFF switch for flavin mononucleotide, no ligand
[2] = ligand present: flavin mononucleotide, designed as: OFF switch for flavin mononucleotide
[3] = designed as: ON switch for flavin mononucleotide, no ligand
[4] = ligand present: flavin mononucleotide, designed as: ON switch for flavin mononucleotide

Sequence | apparent Kd [1] [nM] | apparent Kd [2] [nM] | apparent Kd [3] [nM] | apparent Kd [4] [nM]
CAGGGUAGAGGAUAUACGUAGGUACAGAUCCGUGUGAUCCUACAUGAGGAUCACCCAUGUAGAAGGCUAGCCUG | 305 | 25.9 | – | –
CAGGGUUCGUGAAUAAGCUAGCUUCGAGAAGGGCCACAUGAGGAUCACCCAUGUCAGCGAAAACGGCAGGAUAUCGAGGGUGAG | – | – | 147 | 48.4
CAGGUAGACUGAGGAUAUACAAUAAACAGCUAGUCUAUCUAGCUGUCUACAUGAGGAUCACCCAUGUAGAAGGCAGUCUGCCUG | 17 | 17.4 | – | –
CAGGUAGACUGAGGAUAUACAAUAAAGACCUAGUCUAUCUAGGUCCCUACAUGAGGAUCACCCAUGUAGAAGGCAGUCUGCCUG | 15.9 | 20.5 | – | –
CAGGUAGACUGAGGAUAUACAAUAAGACCUAGUCUAUCUAGGUCAAUCACAUGAGGAUCACCCAUGUAGAAGGCAGUCUGCCUG | 17.3 | 36.2 | – | –
CAGGUAGACUGAGGAUAUACAAUAAGACCUAGUCUAUCUAGGUCCCUCACAUGAGGAUCACCCAUGUAGAAGGCAGUCUGCCUG | 51.5 | 636 | – | –
CAGGUCUGAGGAUAUCCAUCUUCAUACAUGAGGAUCACCCAUGUUUACCUUUGGGUUUUCGGAGAAGGCAGUUUUU | 273 | 370 | – | –
CAGUACUGAGGAUAUACAUGAGGAUCACCCAUGUGCCUAAGCUAGGAUACUAGCAUUAGUAGAAGGCAGUACUG | 12.8 | 24.8 | – | –
CAGUACUGAGGAUAUACAUGAGGAUCACCCAUGUGCUUCAGCUAGGAUACUAGCAUUAGUAGAAGGCAGUACUG | 10.9 | 64.1 | – | –
CAGUACUGAGGAUAUACAUGAGGAUCACCCAUGUGUCCCGGCUAGGAAACUAGCAAAAGUAGAAGGCAGUACUG | 24 | 516 | – | –
CAGUACUGAGGAUAUACAUGAGGAUCACCCAUGUGUCCUAGCUAGGAUACUAGCAUUAGUAGAAGGCAGUACUG | 18 | 213 | – | –
CAGUACUGAGGAUAUACAUGAGGAUCACCCAUGUGUUCCAGCGAGGAAACUAGCAAAAGUAGAAGGCAGUACUG | 20.4 | 278 | – | –
CAGUACUGAGGAUAUACAUGAGGAUCACCCAUGUGUUCCAGCUAGGAAACUAGCAAAAGUAGAAGGCAGUACUG | 27.5 | 589 | – | –
CAGUACUGAGGAUAUACAUGAGGAUCACCCAUGUGUUCCAGCUAGGAAACUAGCAAAAUUAGAAGGCAGUACUG | 11.7 | 20.7 | – | –
CAGUACUGAGGAUAUACAUGAGGAUCACCCAUGUGUUCCAGCUAGGAAACUAGCGAAAGUAGAAGGCAGUACUG | 23.3 | 551 | – | –
CAGUACUGAGGAUAUACAUGAGGAUCACCCAUGUGUUCCUUGUAGGAUAUGCGCAAAAGUAGAAGGCAGAAGGAGAUGUGCCUA | 6.59 | 6.3 | – | –
CAGUAUAACGAAGGAUAUGGAUACAUGAGGAUCACCCAUGUAUUUUUUGUGAUUUUAAAAUUGAUCCAGAAGGUCGUAUAACUG | 31.1 | 29.2 | – | –
CAUACGUCAGGAUAUCUGAUGUCUAACUUCGGUUAGACAUCAGAGAAGGGACAUGAGGAUCACCCAUGUAUGAA | 118 | 130 | – | –
CAUAUCCAAGGAUAUACGAUGGCUCCUUCCAUCGUGUGACCACAUGAGGAUCACCCAUGUAGAAGGUGGAUAUU | 23.2 | 24 | – | –
CAUCAGUCUGUGAGGAUAUUGGUCGAGUGACUUAUUAAGAAGGCACAUGAGGAUCACCCAUGUGGGAAGUCAGG | 24.3 | 26.6 | – | –
CAUCCACGGUAGAAGGGACUAGGCACAUGAGGAUCACCCAUGUCCUUUCCCAACUUGUGCCGCGGUCAGGAUAUACCGGGUCGG | 12.5 | 20 | – | –

Sequence | apparent Kd [1] [nM] | apparent Kd [2] [nM] | apparent Kd [3] [nM] | apparent Kd [4] [nM]
CAUCUAUUUAGAGGAUAUGGUGACGAAAAGCUACCAGAAGGCUAAGUACAUGAGGAUCACCCAUGUGCGUGGGCGCUUAGGGUC | 9.93 | 47.8 | – | –
CAUCUGGUGCAGAAGGGACAUAGGGUCCUUUGGUCGCUAAGUAUCCCACAUGAGGAUCACCCAUGUCAGGAUAUGUAUCUGGAU | 15.9 | 30.1 | – | –
CAUGUCCUCACAGGAUAUGCUGGACUUUGUCCAGCAGAAGGGUGUUAACAUGAGGAUCACCCAUGUGGACAUGAUAUAUUUAAG | – | – | 757 | 66.2
CAUGUGUAAGGAUAUGACAAUGGUAUCUUCGGAUACCAUUGUCAGAAGGUACAUGAGGAUCACCCAUGUGGAUC | 441 | 103 | – | –
CAUGUUUGGCUGGUCGAGAAACACAUGAGGAUCACCCAUGUCAGAAGGCGACGUCAGCAAACCGUCGAGGAUAUGACAUCAAAA | 5.65 | 30.2 | – | –
CAUUAAUUCAUUAUAUUAAUUUUACAGGAUAUGUAACAUGAGGAUCACCCAUGUAUUCAAGGUUAACAGAAGGGUAUAUCUAGU | 18.2 | 14 | – | –
CAUUAAUUGAUUAUUGAAUAUUUACAGGAUAUGUUACAUGAGGAUCACCCAUGUAAAUAUGGGUUACAGAAGGGUAUUUAUAGA | 36.2 | 32.5 | – | –
CAUUAAUUGAUUAUUGUAUUUAUACAGGAUAUGUAACAUGAGGAUCACCCAUGUAUACAUGGGAAACAGAAGGGUAUUUAAAGA | 34.7 | 25.3 | – | –
CAUUUACAGGGAGGAUAUACAUGAGGAUCACCCAUGUCAUCAUACGAUAUUUCUUUUGUAUGAGUGUAGAAGGCCCAACUACCA | 10.2 | 12 | – | –
CCACGGUAUGUAGGAUAUGCAUAGCAUUGCUAAAAAGAAGGACAUGAGGAUCACCCAUGUAUGUAUUCCAUACUAAUCCCGUGC | 8.98 | 8.06 | – | –
CCACUCGGUGAGAAGGCGCCGGCGUCCGCGAGGCGAGGAUAUCACAUGAGGAUCACCCAUGUGGGCAUGAAGAUUGCCACUAGG | 61.3 | 152 | – | –
CCACUGAUACCUUGGCCGCUACAUGAGGAUCACCCAUGUCGUGAGGAUAUCCCACCAUACUGUUAGGAGAAGGCGCGUAUGGGC | 11 | 17.2 | – | –
CCACUGUCAGGAUAUCGUGCAUAAGCGAUUACAUUUAUGUGCGAGAAGGGACAUGAGGAUCACCCAUGUAAUCG | 528 | 368 | – | –
CCAGACGUUGUAGGAUAUCUGAAAGGAAGUGUAAGAGAAGGAUAGUGUCUGUAAAACAUGAGGAUCACCCAUGUGGGCGCAUCC | 19.6 | 61.9 | – | –
CCAGAGACAUAAGGAUAUCGAGUGGAAUACACUCGAGAAGGUAUGUGAAAACAUGAGGAUCACCCAUGUGAUCAAUACUCUGGA | – | – | 19.4 | 20.2
CCAGCAACAUGAGGAUCACCCAUGUAGGAUAUCGCUAUUGUAAUCAUGAAACAUGAUUACAAUAGCGAGAAGGACAUAUGCUCC | 7.53 | 10.2 | – | –
CCAGGCUGUGUGAGGAUAUGCUGGUCCUUGGAUCAGCAGAAGGCACAUGAGGAUCACCCAUGUGAAUAGCUUGG | 16.9 | 30 | – | –
CCAUACCGAGGAUAUACAUGAGGAUCACCCAUGUCAAAACCACGUGUACGGCGGUCUUGUAGAAGGCGGAAAUA | 11 | 16 | – | –
CCAUCGUGUGUGAGGAUAUGCUGGUCCUUGGAUCAGCAGAAGGCACAUGAGGAUCACCCAUGUGAAUACGGUGG | 18.6 | 29 | – | –
CCAUGACAAAGUCAUGGAUAACGAACAUGAGGAUCACCCAUGUAGGAUAUGCUACUCAAAGAGUAGCAGAAGGACAUGUGUCUU | 32.7 | 165 | – | –
CCAUGACCGGAGAAGGCAGUUUGUGGGCCUGUUCCUGUCGGAUACAUGAGGAUCACCCAUGUACCUGAGGAUAUCUGGUCGCAG | 5.06 | 6.13 | – | –
